Results taken from ChEMBL document CHEMBL4130442, “Design, synthesis and structure-activity relationship studies of a focused library of pyrimidine moiety with anti-proliferative and anti-metastasis activities in triple negative breast cancer” (Eur J Med Chem, 2017).

Assays:
MDA-MB-231 [1] = experiment: Induction of autophagy in human MDA-MB-231 cells assessed as change in LC3-2 protein level at 2.5 uM incubated for 24 hrs in presence of control siRNA by Western blot method relative to untreated control; type: functional
Summary of the method: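 Before treatment, MDA-MB-231 cells were transfected with control or PDGFR-β siRNA, then exposed to 2.5 μM compound for 24 h. Lysates of pooled adherent and floating cells were immunoblotted (10-15% SDS-PAGE, PVDF, ECL) for PDGFR-β-AKT-ULK1 autophagy signalling markers, with β-actin as loading control.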

MDA-MB-231 [2] = experiment: Effect on total ULK1 protein level in human MDA-MB-231 cells at 2.5 uM incubated for 24 hrs by Western blot relative to untreated control; type: ADME, cell-based; conditions: mda-mb-231, 24 h
Summary of the method: (§1)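 MDA-MB-231 cells were exposed for 24 h. Adherent and floating cells were pooled and lysed for 1 h at 4 °C in 50 mM Hepes pH 7.4 with 1% Triton X-100, orthovanadate, NaF, EDTA, PMSF, aprotinin and leupeptin. After 12,000 rpm clearing, equal protein was run on 10-15% SDS-PAGE and blotted to PVDF. Detection used HRP-ECL, with β-actin as loading control and densitometric quantification.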

MDA-MB-231 [3] = experiment: Antiproliferative activity against human MDA-MB-231 cells incubated for 72 hrs by MTT assay; type: functional, cell-based; conditions: MDA-MB-231, 72 h
Summary of the method: (§2)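 MDA-MB-231 cells grown in DMEM with 10% FBS under 5% CO2 were seeded at 5×10^4 cells/ml. After 24 h, a concentration series was added for 24, 48 or 72 h and viability was read by MTT. IC50 is mean ± SD of triplicates.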

[4] = biological target: T1, Platelet-derived growth factor receptor beta (Homo sapiens, UniProt P09619); experiment: Inhibition of PDGFRbeta in human MDA-MB-231 cells assessed as Akt Ser473 phosphorylation level at 5 uM incubated for 24 hrs by Western blot relative to untreated control; type: cell-based
Summary of the method: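 Cells were treated 24 h at several concentrations. Pooled adherent and floating cells were lysed in Hepes 50 mM pH 7.4 / 1% Triton X-100 buffer with vanadate, NaF, EDTA, PMSF, aprotinin and leupeptin. Equal protein was run on 10-15% SDS-PAGE and blotted to PVDF. PDGFR-β-AKT-ULK1 pathway phospho-proteins were probed and detected by ECL, with β-actin as loading control.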

MDA-MB-231 [5] = experiment: Effect on total c-Raf protein level in human MDA-MB-231 cells at 10 uM incubated for 24 hrs in presence of PDGFRbeta siRNA by Western blot relative to untreated control; type: cell-based; conditions: mda-mb-231, 24 h
[6] = biological target: T1, Platelet-derived growth factor receptor beta; experiment: Inhibition of PDGFRbeta in human MDA-MB-231 cells assessed as mTOR Ser2448 phosphorylation level at 2.5 uM incubated for 24 hrs in presence of PDGFRbeta siRNA by Western blot relative to untreated control; type: cell-based
Summary of the method: (§3)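 Cells were transfected with control or PDGFR-β siRNA, then treated with 2.5 μM compound for 24 h. PDGFR-β-AKT-ULK1 pathway phospho-proteins were assessed by western blot: lysis in Hepes pH 7.4 / Triton buffer, 10-15% SDS-PAGE, PVDF, ECL detection, β-actin as loading control.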

[7] = biological target: T1, Platelet-derived growth factor receptor beta; experiment: Inhibition of PDGFRbeta (unknown origin) using ATP and enzyme substrate by kinase-glo Plus luminescence kinase assay
MDA-MB-231 [8] = experiment: Effect on total ERK1/2 protein level in human MDA-MB-231 cells at 10 uM incubated for 24 hrs in presence of PDGFRbeta siRNA by Western blot relative to untreated control; type: cell-based; conditions: mda-mb-231, 24 h
[9] = biological target: T1, Platelet-derived growth factor receptor beta; experiment: Inhibition of PDGFRbeta in human MDA-MB-231 cells assessed as PDGFRbeta Tyr740 phosphorylation level at 2.5 uM incubated for 24 hrs in presence of control siRNA by Western blot relative to untreated control; type: cell-based; summary of the method: as §3
MDA-MB-231 [10] = experiment: Effect on total Ras protein level in human MDA-MB-231 cells at 10 uM incubated for 24 hrs by Western blot relative to untreated control; conditions: mda-mb-231, 24 h
[11] = biological target: T1, Platelet-derived growth factor receptor beta; experiment: Inhibition of PDGFRbeta in human MDA-MB-231 cells assessed as ULK Ser317 phosphorylation level at 2.5 uM incubated for 24 hrs in presence of PDGFRbeta siRNA by Western blot relative to untreated control; type: cell-based; summary of the method: as §3
[12] = biological target: T1, Platelet-derived growth factor receptor beta; experiment: Inhibition of PDGFRbeta in human MDA-MB-231 cells assessed as ULK Ser555 phosphorylation level at 2.5 uM incubated for 24 hrs in absence of PDGFRbeta siRNA by Western blot relative to untreated control; type: cell-based; summary of the method: as §3
MDA-MB-436 = experiment: Antiproliferative activity against human MDA-MB-436 cells incubated for 24 hrs by MTT assay; type: functional, cell-based; conditions: MDA-MB-436, 24 h
MDA-MB-231 [13] = experiment: Antiproliferative activity against human MDA-MB-231 cells incubated for 48 hrs by MTT assay; type: functional, cell-based; conditions: MDA-MB-231, 48 h; summary of the method: as §2
MDA-MB-231 [14] = experiment: Induction of apoptosis in human MDA-MB-231 cells assessed as change in cleaved PARP protein level at 10 uM incubated for 24 hrs by Western blot method relative to untreated control; type: functional; summary of the method: as §1
[15] = biological target: T2, Mitogen-activated protein kinase; ERK1/ERK2 (Homo sapiens) (UniProt P27361+P28482); experiment: Inhibition of ERK1/2 in human MDA-MB-231 cells assessed as ERK1/2 Thr202/Tyr204 phosphorylation level at 10 uM incubated for 24 hrs in presence of PDGFRbeta siRNA by Western blot relative to untreated control; type: cell-based
MDA-MB-231 [16] = experiment: Antiproliferative activity against human MDA-MB-231 cells incubated for 24 hrs by MTT assay; type: functional, cell-based; conditions: MDA-MB-231, 24 h; summary of the method: as §2
[17] = biological target: T1, Platelet-derived growth factor receptor beta; experiment: Inhibition of PDGFRbeta in human MDA-MB-231 cells assessed as Akt Ser473 phosphorylation level at 2.5 uM incubated for 24 hrs in presence of control siRNA by Western blot relative to untreated control; type: cell-based; summary of the method: as §3
[18] = biological target: T1, Platelet-derived growth factor receptor beta; experiment: Inhibition of PDGFRbeta in human MDA-MB-231 cells assessed as Akt Thr305 phosphorylation level at 2.5 uM incubated for 24 hrs in absence of PDGFRbeta siRNA by Western blot relative to untreated control; type: cell-based; summary of the method: as §3
MDA-MB-231 [19] = experiment: Induction of apoptosis in human MDA-MB-231 cells assessed as change in cleaved caspase-3 protein level at 2.5 uM incubated for 24 hrs by Western blot method relative to untreated control; type: functional; summary of the method: as §1
[20] = biological target: T1, Platelet-derived growth factor receptor beta; experiment: Inhibition of PDGFRbeta in human MDA-MB-231 cells assessed as ULK Ser555 phosphorylation level at 2.5 uM incubated for 24 hrs in presence of control siRNA by Western blot relative to untreated control; type: cell-based; summary of the method: as §3
[21] = biological target: T1, Platelet-derived growth factor receptor beta; experiment: Inhibition of PDGFRbeta in human MDA-MB-231 cells assessed as C-Raf Ser338 phosphorylation level at 2.5 uM incubated for 24 hrs in presence of PDGFRbeta siRNA by Western blot relative to untreated control; type: cell-based
[22] = biological target: T2, Mitogen-activated protein kinase; ERK1/ERK2 (Homo sapiens); experiment: Inhibition of ERK1/2 in human MDA-MB-231 cells assessed as ERK1/2 Thr202/Tyr204 phosphorylation level at 2.5 uM incubated for 24 hrs in presence of PDGFRbeta siRNA by Western blot relative to untreated control; type: cell-based

T1 sequence (P09619 whole entry): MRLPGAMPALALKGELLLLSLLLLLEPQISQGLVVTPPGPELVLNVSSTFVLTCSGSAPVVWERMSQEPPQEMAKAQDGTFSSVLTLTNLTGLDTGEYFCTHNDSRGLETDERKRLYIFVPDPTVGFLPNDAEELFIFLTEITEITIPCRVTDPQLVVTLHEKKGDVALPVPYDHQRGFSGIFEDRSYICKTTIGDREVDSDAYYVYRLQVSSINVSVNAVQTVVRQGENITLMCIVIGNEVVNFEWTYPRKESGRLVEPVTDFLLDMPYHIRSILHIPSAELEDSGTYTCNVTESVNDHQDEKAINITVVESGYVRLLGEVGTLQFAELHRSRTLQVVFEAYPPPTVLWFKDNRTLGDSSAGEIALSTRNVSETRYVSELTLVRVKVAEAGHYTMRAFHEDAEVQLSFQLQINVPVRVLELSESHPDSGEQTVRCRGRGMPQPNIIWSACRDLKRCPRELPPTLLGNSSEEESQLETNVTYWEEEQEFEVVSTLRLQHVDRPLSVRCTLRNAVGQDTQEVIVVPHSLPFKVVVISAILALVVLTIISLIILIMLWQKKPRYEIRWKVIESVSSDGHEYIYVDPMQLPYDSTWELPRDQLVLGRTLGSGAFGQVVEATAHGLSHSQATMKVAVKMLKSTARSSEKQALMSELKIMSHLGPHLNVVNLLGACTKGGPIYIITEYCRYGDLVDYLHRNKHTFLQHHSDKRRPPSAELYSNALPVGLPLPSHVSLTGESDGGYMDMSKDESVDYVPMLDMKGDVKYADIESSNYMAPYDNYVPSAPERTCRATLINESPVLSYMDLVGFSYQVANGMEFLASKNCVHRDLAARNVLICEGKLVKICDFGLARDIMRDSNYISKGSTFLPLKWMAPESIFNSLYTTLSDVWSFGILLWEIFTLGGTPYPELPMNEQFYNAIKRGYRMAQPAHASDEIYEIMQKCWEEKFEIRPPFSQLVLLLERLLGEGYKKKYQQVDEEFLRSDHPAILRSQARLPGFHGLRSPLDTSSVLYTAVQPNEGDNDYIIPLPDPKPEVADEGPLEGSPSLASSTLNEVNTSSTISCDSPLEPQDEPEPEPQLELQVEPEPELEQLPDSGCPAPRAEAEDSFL
T2 sequence (P27361 whole entry, looked up): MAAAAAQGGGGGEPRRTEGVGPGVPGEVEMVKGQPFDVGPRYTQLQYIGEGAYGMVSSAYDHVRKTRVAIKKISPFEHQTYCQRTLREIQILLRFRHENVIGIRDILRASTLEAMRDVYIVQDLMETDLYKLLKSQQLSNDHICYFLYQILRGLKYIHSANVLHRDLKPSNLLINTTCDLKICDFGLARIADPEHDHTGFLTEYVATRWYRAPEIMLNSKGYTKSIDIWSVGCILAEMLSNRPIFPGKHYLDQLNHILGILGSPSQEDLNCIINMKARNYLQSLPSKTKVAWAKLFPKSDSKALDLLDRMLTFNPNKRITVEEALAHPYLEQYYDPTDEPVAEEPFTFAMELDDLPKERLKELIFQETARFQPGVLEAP
T2 sequence (P28482 whole entry, looked up): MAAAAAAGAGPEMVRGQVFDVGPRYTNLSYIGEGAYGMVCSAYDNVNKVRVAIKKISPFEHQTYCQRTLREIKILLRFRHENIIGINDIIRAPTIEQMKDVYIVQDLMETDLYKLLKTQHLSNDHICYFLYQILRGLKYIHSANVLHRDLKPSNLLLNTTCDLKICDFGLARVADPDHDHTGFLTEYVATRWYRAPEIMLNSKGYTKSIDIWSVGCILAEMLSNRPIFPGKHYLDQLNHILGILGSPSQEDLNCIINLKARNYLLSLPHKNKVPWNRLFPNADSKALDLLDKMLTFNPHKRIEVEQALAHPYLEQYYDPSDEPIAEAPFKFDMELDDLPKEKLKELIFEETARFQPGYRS

**Q.** `COc1cccc(Nc2cc(N3CCN(C(=O)Nc4ccc(C(F)(F)F)cc4)CC3)ncn2)c1` was tested. Which “fold change (FC)” value (MDA-MB-231 [1]) did it give?
**A.** The value was 2.34.

**Q.** And the “fold change (FC)” value (MDA-MB-231 [2])?
**A.** Its value is 0.89.

**Q.** And the IC50 (MDA-MB-231 [3])?
**A.** The IC50 was 630 nM.

**Q.** What about the fold change (FC) [4] of the same compound?
**A.** Its fold change (FC) is 0.23.

**Q.** What about the “fold change (FC)” value (MDA-MB-231 [5]) of the same compound?
**A.** The value was 1.23.

**Q.** And the fold change (FC) [6]?
**A.** Its fold change (FC) is 0.16.

**Q.** What about the IC50 [7] of the same compound?
**A.** The IC50 was 7800 nM.

**Q.** What about the “fold change (FC)” value (MDA-MB-231 [8]) of the same compound?
**A.** The value was 1.53.

**Q.** And the fold change (FC) [9]?
**A.** Its fold change (FC) is 0.08.

**Q.** What about the “fold change (FC)” value (MDA-MB-231 [10]) of the same compound?
**A.** The value was 2.32.

**Q.** And the fold change (FC) [11]?
**A.** Its fold change (FC) is 3.46.

**Q.** And the fold change (FC) [12]?
**A.** The fold change (FC) was 3.67.

**Q.** And the IC50 (MDA-MB-436)?
**A.** Its IC50 is 2360 nM.

**Q.** What about the IC50 (MDA-MB-231 [13]) of the same compound?
**A.** Its IC50 is 680 nM.

**Q.** What about the “fold change (FC)” value (MDA-MB-231 [14]) of the same compound?
**A.** Its value is 0.97.

**Q.** What about the fold change (FC) [15] of the same compound?
**A.** The fold change (FC) was 2.38.

**Q.** What about the IC50 (MDA-MB-231 [16]) of the same compound?
**A.** The IC50 was 730 to 750 nM.

**Q.** And the fold change (FC) [17]?
**A.** The fold change (FC) was 0.88.

**Q.** What about the fold change (FC) [18] of the same compound?
**A.** Its fold change (FC) is 0.05.

**Q.** What about the “fold change (FC)” value (MDA-MB-231 [19]) of the same compound?
**A.** The value was 0.87.

**Q.** What about the fold change (FC) [20] of the same compound?
**A.** Its fold change (FC) is 3.21.

**Q.** What about the fold change (FC) [21] of the same compound?
**A.** Its fold change (FC) is 0.85.

**Q.** And the fold change (FC) [22]?
**A.** Its fold change (FC) is 1.05.
